Assay: Biodistribution: uptake of 111In-labelled peptides in normal tissues
Assay type: in vivo, mice
Outline: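 Female athymic BALB/c mice with s.c. A431-CCK2R (2 × 10^6 cells, left flank) and mock-transfected A431 (right flank) tumours, ~0.1–0.2 g after ~10 days; n = 5/group. 111In-DOTA-peptide (11 GBq/μmol, >95% radiochemical purity) injected into the tail vein. Blood and organs were dissected at 1 and 4 h p.i., weighed, and gamma-counted; %ID/g, mean ± SD. Blocking group: 1,000-fold molar excess of unlabelled peptide, dissected at 4 h.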

tissue uptake (mouse, in vivo, iv, 370 kBq (0.03 nmol)) [%ID/g] | blood levels relative to the other peptides investigated (BALB/c nude mice, 111In-labelled peptide, 1 h p.i.) | Molecule
> 48 |  | CSCC[C@H](NC(=O)[C@H](Cc1c[nH]c2ccccc12)NC(=O)CNC(=O)[C@H](Cc1ccc(O)cc1)NC(=O)[C@H](C)NC(=O)[C@H](CCC(=O)O)NC(=O)[C@H](CCC(=O)O)NC(=O)[C@H](CCC(=O)O)NC(=O)[C@H](CCC(=O)O)NC(=O)[C@H](CCC(=O)O)NC(=O)[C@@H](CCC(=O)O)NC(=O)CN1CCN(CC(=O)O)CCN(CC(=O)O)CCN(CC(=O)O)CC1)C(=O)N[C@@H](CC(=O)O)C(=O)N[C@@H](Cc1ccccc1)C(N)=O [MG0]
 | tenfold higher | DOTA-Gly-Ser-Cys-(Glu-Ala-Tyr-Gly-Trp-Nle-Asp-Phe-NH2)2 [MGD5]
